From PubChem BioAssay
S1P4 antag = human S1P4 receptor antagonism | inhibition, % at 4.98 µM | S1P4-expressing cells, antagonist mode, reporter read-out | 220,000 compounds, 0.26% hits | O95977; in the data active = inhibition above about 29%;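 note: 0% = wells stimulated with agonist and 100% = vehicle wells without agonist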
Target sequence (O95977 whole entry, looked up): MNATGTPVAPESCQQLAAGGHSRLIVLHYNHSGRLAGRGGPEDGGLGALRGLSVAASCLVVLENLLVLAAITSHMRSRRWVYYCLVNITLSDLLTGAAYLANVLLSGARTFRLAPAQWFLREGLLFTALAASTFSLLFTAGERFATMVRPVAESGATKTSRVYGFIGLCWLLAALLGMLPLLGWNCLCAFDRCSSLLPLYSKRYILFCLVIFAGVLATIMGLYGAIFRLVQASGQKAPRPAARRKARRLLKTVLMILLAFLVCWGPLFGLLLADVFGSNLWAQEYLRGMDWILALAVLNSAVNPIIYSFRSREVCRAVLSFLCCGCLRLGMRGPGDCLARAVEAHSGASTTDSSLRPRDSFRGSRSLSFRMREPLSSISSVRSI
S1P4 agonist = human S1P4 receptor agonism; O95977; S1P4-expressing cell line, agonist reporter assay; activation, % at 4.98 µM; 220,000 compounds, 0.35% hits; in the data active = activation above about 11%;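 note: 0% = DMSO vehicle and 100% = reference agonist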
TNF death inh = inhibitors of TNF-alpha induced necroptosis in Jurkat FADD-/- cells; Jurkat FADD-/- TNF necroptosis rescue, ATP luminescence, 24 h; 0 = TNF only, 100 = no-TNF cells; activation (protection from cell death), % at 10 µM; 220,000 compounds, 0.068% hits; AID 463075;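 active = activation, meaning protection from cell death, of at least 50% relative to plate controls; inactive = activation below 50%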;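 note: necroptosis triggered by 40 ng/mL TNF-alpha added together with compound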
TbHK1 inh = T. brucei hexokinase 1 inhibition. recombinant TbHK1, G6PDH-coupled NADH A340. inhibition, % at 10 µM. 220,000 compounds, 0.11% hits;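 active = inhibition of 50% or more in the single-dose primary screen; inactive = inhibition below 50%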
L929 necroptosis = blocks zVAD induced death of L929 cells; L929 zVAD necroptosis rescue, ATP luminescence, 24 h; with zVAD 60 µM; viability rescue, % at 10 µM; 220,000 compounds, 0.38% hits;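 active = activation, scaled between plate controls, above about 75%, limit read from the data; inactive = activation under that limit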;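 note: 0% = zVAD with DMSO and 100% = DMSO alone without zVAD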
Dynein transport = dynein cargo transport inhibition; 3617.4 mouse cells, GR-EGFP nuclear translocation imaging; test concentration mostly 20 µM; stimulated with dexamethasone, 1 µM; stronger effect = lower value; z-score, hits read low; 220,000 compounds, 0.47% hits; AID 1381;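 active = plate z-score of nuclear minus cytoplasmic receptor signal below a set negative limit, without overly bright fluorescence or cell loss, cut at about -3.5 in these data, passing the limit was not always enough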;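 note: z-score of nuclear minus cytoplasmic ring GR-EGFP intensity difference per well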
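Buffer or medium: tet-free medium with charcoal-stripped serum / Also added: dexamethasone agonist, 1.0 µM final, for 30 min / Timing: induction 48 h, compound 1 h, agonist 30 min / Measured by: high-content fluorescence imaging after fixation / Read-out: nuclear-to-cytoplasmic GR-EGFP distribution per well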
S1P4 agonist cf = human S1P4 agonism, confirmation; 740 compounds, 7% hits; S1P4 agonist cell-based reporter assay; shares compounds with S1P4 agonist; AID 1523; activation, % at 4.98 µM; in the data active = activation above about 12%;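 note: 0% = vehicle and 100% = full reference agonist response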
S1P1 ag = human S1P1 agonism as S1P4 agonist counter-screen; shares compounds with S1P4 agonist; S1P1 agonist cell-based assay, activation; activation, % at 4.98 µM; 740 compounds, 4% hits; AID 1563; in the data active = activation above about 21%;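 note: 0% = vehicle wells and 100% = reference agonist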
* = called active by the depositor; . = not tested or not shown. Sampled rows, rich in hits. Any-hit rate of the full collection: about 1.5%.

SMILES	S1P4 antag	S1P4 agonist	TNF death inh	TbHK1 inh	L929 necroptosis	Dynein transport	S1P4 agonist cf	S1P1 ag
N=c1c(C(=O)NCc2ccco2)cc2c(=O)n3ccccc3nc2n1CC1CCCO1 (configuration not stated)	-4	5	-4	5	-1	-1.1	.	.
Cc1ccc(-c2csc(=Nc3cccnc3)n2CCCn2ccnc2)cc1C	-38	3	2	-7	2	0.25	.	.
CC(=O)C1=C(C)NC(SCC(=O)c2ccc(Cl)cc2Cl)=C(C#N)C1c1ccco1 (configuration not stated)	-30	24*	-2	-14	0	-0.15	26*	-8
COc1ccc(-c2nnn(CC(=O)N(Cc3ccc(F)cc3)C(C(=O)NC3CCCC3)c3ccc(F)cc3)n2)cc1 (configuration not stated)	-15	-1	-1	1	0	-0.42	.	.
Cc1ccc(OCCn2cc(/C=C3\C(=O)NN(c4ccccc4)C3=O)c3ccccc32)cc1	5	14*	3	3	.	0.013	-2	-3
N#Cc1ccccc1Sc1ccccc1C(=O)OCC(N)=O	-16	1	-2	-14	0	-0.39	.	.
CCOC(=O)c1cc2c(=O)n3ccccc3nc2n(CCCOC)c1=NC(=O)C(C)(C)C	-14	16*	-2	-10	0	1.7	2	5
CCCCOc1ccc(C(=O)N/C(=C/C=C/c2ccccc2)C(=O)NCCCO)cc1	-16	13*	2	-40	2	-0.22	-1	-4
COc1cc(/C=N/Nc2ccccc2[N+](=O)[O-])ccc1OC(=O)c1ccccc1F	-16	3	-1	-20	4	-0.3	.	.
Cc1ccc(S(=O)(=O)N(C)C)cc1NC(=O)COC(=O)c1n[nH]c(=O)c2ccccc12	-10	25*	0	0	10	1	0	-3
CC1=NN(c2ccc(C)cc2)C(=O)/C1=C\C=C\c1ccccc1	-8	1	-7	0	1	-1.7	.	.
C=CCn1c(SCC(N)=O)nc2scc(-c3ccc(C)o3)c2c1=O	-4	0	0	-17	0	-0.61	.	.
COc1ccc(CC(=O)Nc2ccc(-c3noc(COc4ccccc4C)n3)cc2)cc1	-14	0	2	3	1	0.85	.	.
COc1ccc(C2=NN(C(=O)CN3CCCC3)C(c3ccc(OC)cc3)C2)cc1 (configuration not stated)	12	40*	0	7	0	-1.1	-2	-8
CCOCCCn1c(=NC(C)=O)c(C#N)cc2c(=O)n3ccccc3nc21	-26	25*	1	-22	0	0.5	6	11
O=C(Cn1cnc2ccccc21)N1CCN(S(=O)(=O)c2ccccc2)CC1	-13	15*	-1	-2	1	-0.045	-2	-2
C=CCN(c1ccccc1)S(=O)(=O)c1cccc(C(=O)Nc2nc3ccccc3[nH]2)c1	-28	22*	3	0	1	0.12	-3	-6
CCCCC(=O)OCc1nc(N)nc(Nc2ccccc2C)n1	-24	0	1	11	1	1.5	.	.
CSc1cccc(NC(=S)N(CCCN2CCCC2)Cc2cccn2Cc2ccc(Cl)cc2)c1	-6	-1	-1	12	0	-0.43	.	.
CCN(CC)C(=O)C(=O)c1cn(CC(=O)N2CCc3ccccc3C2)c2ccccc12	20	0	1	-12	-1	0.17	.	.
CC1CC(C)CN(C(=O)C2CCCN(S(=O)(=O)c3cnc[nH]3)C2)C1 (configuration not stated)	4	0	2	-5	0	0.0027	.	.
CCC(=O)N1CCC2(CC1)Oc1ccc(F)cc1C(=O)C21CC(c2ccccc2)=NO1 (configuration not stated)	.	.	0	-12	-1	0.75	.	.
CCOc1ccc(Oc2c(/C=N/NC(=O)COc3ccccc3OC)c(C)nn2-c2ccccc2)cc1	-10	22*	0	-6	1	0.34	-2	-3
O=C(Nc1ccc2ccccc2c1)N1CCN(c2ncccc2C(F)(F)F)CC1	-14	16*	-1	7	0	2.5	-1	2
COc1cccc(NC(=O)CSc2nnc(Cc3cccs3)n2-c2ccc(C)cc2)c1	-3	13*	-1	6	0	2.4	-2	-5
SMILES	S1P4 antag	S1P4 agonist	TNF death inh	TbHK1 inh	L929 necroptosis	Dynein transport	S1P4 agonist cf	S1P1 ag
Cc1cc(C(=O)N/N=C/c2cc([N+](=O)[O-])ccc2O)c2ccccc2n1	-10	22*	-4	12	0	-0.3	-2	-1
CCOC(=O)c1cnc2cc3c(cn2c1=O)CCCC3	-14	-1	1	-29	11	-0.91	.	.
COc1ccc(/C=C/C=C2\NC(=S)NC2=O)cc1	1	-2	-4	-2	2	0.5	.	.
CC(C)(C)N(Cc1ccccc1)C(=O)COC(=O)Cn1cnc2ccccc2c1=O	-3	3	0	1	1	0.14	.	.
CC(=O)NCCn1c(SCc2cccc([N+](=O)[O-])c2)nc2ccccc2c1=O	1	0	1	-2	0	-0.19	.	.
COc1ccccc1C1(O)CCN(CC(=O)Nc2nc(-c3ccccc3)cs2)CC1	-15	21*	2	-4	20	-0.8	-1	4
COCCCn1c(=N)c(C(=O)NCC2CCCO2)cc2c(=O)n3ccccc3nc21 (configuration not stated)	-15	12*	-2	-8	-1	-0.24	3	2
CC(C)(C)OC(=O)NCCc1nnc(SCc2ccccc2Cl)o1	5	0	-3	-11	1	-1	.	.
CCCc1cc(=O)[nH]c(SCC(=O)N(C)CC(=O)Nc2ccccc2CC)n1	-8	-1	-2	4	0	0.097	.	.
CCCC(=O)N1CCN(c2ccc(NC(=O)c3ccc(Br)o3)cc2)CC1	-21	-2	4	-17	1	-0.97	.	.
OC1(c2cccnc2)CCN(Cc2nnnn2Cc2ccccc2)CC1	0	53*	-1	-8	3	-0.45	-2	5
O=C(Nc1ccccc1-c1ccccc1)C1CCCCC1	4	12*	-1	-1	0	0.022	-2	-3
O=C(CN1C(=O)NC2(CCSC2)C1=O)N1CCN(c2ccc(F)cc2)CC1 (configuration not stated)	-10	18*	0	1	3	0.62	-1	-4
O=C1Nc2ccccc2C1(O)Cc1ccccn1 (configuration not stated)	-7	1	1	1	-1	0.53	.	.
O=C(COc1ccccc1)Nc1cccc(-c2nc3cc4ccccc4cc3[nH]2)c1	0	0	-15	-19	15	1.8	.	.
Nc1nnc(SCC(=O)OCC(=O)Nc2ccc(Br)cc2)s1	-11	62*	1	1	1	0.01	-2	-5
